Data taken from ChEMBL document CHEMBL3769319, “Antischistosomal activity of N,N'-arylurea analogs against Schistosoma japonicum” (Bioorg Med Chem Lett, 2016).
Active and inactive are the calls of the source. No cut-off for these calls is given here.

Key:
[1] = test system: Schistosoma japonicum; experiment: Antischistosomal activity against juvenile stage of Schistosoma japonicum at 32 uM after 72 hrs by microscopy
[2] = test system: Schistosoma japonicum; experiment: Antischistosomal activity against juvenile stage of Schistosoma japonicum after 72 hrs by microscopy; type: functional, organism-based
In short: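 Juvenile S. japonicum were screened at 32 µM for 72 h. Compounds that killed worms were then tested three times in 2-fold serial dilutions from 32 to 2 µM, each incubated 72 h, and IC50 was calculated.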

[3] = test system: Schistosoma japonicum; experiment: Antischistosomal activity against adult stage of Schistosoma japonicum after 72 hrs by microscopy; type: functional, organism-based
[4] = test system: Schistosoma japonicum; experiment: Antischistosomal activity against juvenile stage of Schistosoma japonicum infected in ICR mouse assessed as reduction of parasite burden at 200 mg/kg, po administered as single dose measured after 14 days; type: functional; design: scale not given: the % may be the effect or the level left
[5] = test system: Schistosoma japonicum; experiment: Antischistosomal activity against adult stage of Schistosoma japonicum infected in ICR mouse assessed as reduction of parasite burden at 200 mg/kg, po administered as single dose measured after 14 days; type: functional; design: scale not given: the % may be the effect or the level left
In short: (§1)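 Mice with adult S. japonicum infection got one oral dose (200 or 400 mg/kg) as an ultrasound-aided corn oil suspension; one group got an HP-β-CD complex solution instead. Untreated infected mice served as controls, 5–6 per group. Worm counts (mean, SD) gave percent worm burden reduction against control.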

[6] = test system: Schistosoma japonicum; experiment: Antischistosomal activity against juvenile stage of Schistosoma japonicum infected in ICR mouse assessed as reduction of parasite burden at 400 mg/kg, po administered as single dose measured after 14 days; type: functional; design: scale not given: the % may be the effect or the level left
[7] = test system: Schistosoma japonicum; experiment: Antischistosomal activity against adult stage of Schistosoma japonicum infected in ICR mouse assessed as reduction of parasite burden at 400 mg/kg, po administered as single dose measured after 14 days; type: functional; design: scale not given: the % may be the effect or the level left
In short: as §1

[8] = test system: Schistosoma mansoni; experiment: Antischistosomal activity against Schistosoma mansoni infected in mouse assessed as reduction of parasite burden at 400 mg/kg, po administered as single dose; type: functional; design: scale not given: the % may be the effect or the level left

IC50 [2] [µM] | SMILES | Activity [1] | also measured
– | O=C(Nc1ccc(Cl)c(Cl)c1)NN1CCN(c2ccccc2)CC1 | inactive | –
2.8 | O=C(Nc1ccc(Cl)c(C(F)(F)F)c1)Nc1ccc(Cl)c(C(F)(F)F)c1 | – | IC50 [3]: 2.2 µM; Activity [4]: 33.4%; Activity [5]: 32.6%
4.3 | N#Cc1cc(NC(=O)Nc2ccc(Cl)c(Cl)c2)ccc1F | – | Activity [6]: 14.6%; IC50 [3]: 2.2 µM; Activity [7]: 11.4%
– | O=C(Nc1cccnc1)Nc1ccc(Cl)c(Cl)c1 | inactive | –
12.8 | O=C(Nc1ccc(Cl)c(Cl)c1)Nc1cccc2ccccc12 | – | –
9.6 | O=C(Nc1ccc(Cl)c(Cl)c1)Nc1ccc(N2CCOCC2)c(C(F)(F)F)c1 | – | Activity [6]: 18.8%; IC50 [3]: 8.4 µM; Activity [7]: 3.4%
– | O=C1C(=O)N(c2ccc(Cl)c(C(F)(F)F)c2)C(=O)N1c1ccc(Cl)c(Cl)c1 | inactive | –
– | O=C(Nc1ccccn1)Nc1ccccn1 | inactive | –
22.6 | O=C(Nc1ccccc1S(=O)(=O)N1CCOCC1)Nc1ccccc1S(=O)(=O)N1CCOCC1 | – | –
4.4 | O=C(Nc1ccc(Cl)c(Cl)c1)Nc1ccc(Cl)c(Cl)c1 | – | Activity [6]: 32.2%; IC50 [3]: 2.2 µM; Activity [7]: 9.3%; Activity [8]: 52.5%
– | C[C@H]1[C@H](OC(=O)CCC(=O)O)O[C@@H]2O[C@@]3(C)CC[C@H]4[C@H](C)CC[C@@H]1[C@@]24OO3 [ARTESUNATE] | – | Activity [6]: 72.4%
– | Nc1ccc(NC(=O)Nc2ccc(Cl)c(Cl)c2)cc1 | inactive | –
22.6 | O=C(Nc1ccc(Cl)c(Cl)c1)Nc1cccc2cnccc12 | – | –
– | O=C(Nc1ccc(Cl)c(Cl)c1)NC1CCCCC1 | inactive | –
2.5 | O=C(Nc1ccc(Cl)c(Cl)c1)Nc1ccc(Cl)c(C(F)(F)F)c1 | – | IC50 [3]: 1.5 µM; Activity [4]: 11.6%; Activity [5]: 26.6%
– | O=C(C1CCCCC1)N1CC(=O)N2CCc3ccccc3C2C1 (stereo not drawn) [PRAZIQUANTEL] | – | Activity [7]: 90.7%
– | O=C1N(c2ccc(Cl)c(Cl)c2)C(O)C(O)N1c1ccc(Cl)c(C(F)(F)F)c1 (stereo not drawn) | inactive | –
22.6 | O=S(=O)(Nc1ccc(Cl)c(Cl)c1)Nc1ccc(Cl)c(Cl)c1 | Active | –
– | O=C1N(c2ccc(Cl)c(Cl)c2)CCN1c1ccc(Cl)c(C(F)(F)F)c1 | inactive | –
– | COc1ccc(NC(=O)Nc2ccc(Cl)c(Cl)c2)cc1 | inactive | –

IC50 [2] [µM] | SMILES | Activity [1] | also measured
– | O=C(Nc1ccc(Cl)c(Cl)c1)NC12CC3CC(CC(C3)C1)C2 | inactive | –
– | O=C(Nc1cccnc1)Nc1cccnc1 | inactive | –
– | Cc1ccc(NC(=O)Nc2ccc(Cl)c(Cl)c2)cc1 | inactive | –
– | S=C(Nc1ccc(Cl)c(Cl)c1)Nc1ccc(Cl)c(Cl)c1 | inactive | –
– | COc1ccccc1NC(=O)Nc1ccc(Cl)c(Cl)c1 | inactive | –
11.3 | O=C(Nc1ccc(Cl)c(Cl)c1)Nc1cnc(Cl)c(Cl)c1 | – | –
12.7 | Cc1ccc(NC(=O)Nc2ccc(Cl)c(Cl)c2)cc1Cl | – | –
– | COc1cccc(NC(=O)Nc2ccc(Cl)c(Cl)c2)c1 | inactive | –
22.6 | O=C(Nc1ccc(N2CCOCC2)c(C(F)(F)F)c1)Nc1ccc(N2CCOCC2)c(C(F)(F)F)c1 | – | –
– | Clc1nc(Nc2ccc(Cl)c(Cl)c2)nc(Nc2ccc(Cl)c(Cl)c2)n1 | inactive | –
19 | Clc1ccc(Nc2nc(Nc3ccc(Cl)c(Cl)c3)nc(N3CCOCC3)n2)cc1Cl | Active | –
– | O=C(Nc1ccc(Cl)c(Cl)c1)C(=O)Nc1ccc(Cl)c(Cl)c1 | inactive | –
7 | O=C(Nc1ccc(F)c(F)c1)Nc1ccc(F)c(F)c1 | – | Activity [6]: 6.4%; IC50 [3]: 5.1 µM; Activity [7]: 2.3%
– | O=C(Nc1ccc(Cl)c(Cl)c1)Nc1ccccc1F | inactive | –
4.7 | O=C(Nc1ccc(F)c(F)c1)Nc1ccc(Cl)c(Cl)c1 | – | Activity [6]: 27.8%; IC50 [3]: 2.2 µM; Activity [7]: 0%
– | O=C(Nc1cnc(Cl)c(Cl)c1)Nc1cnc(Cl)c(Cl)c1 | inactive | –
10.1 | O=C(Nc1cccc(Cl)c1)Nc1ccc(Cl)c(Cl)c1 | – | –
– | CCCCNC(=O)Nc1ccc(Cl)c(Cl)c1 | inactive | –
– | Clc1ccc(Nc2cc(Nc3ccc(Cl)c(Cl)c3)ncn2)cc1Cl | inactive | –
